Data: ChEMBL document CHEMBL5678806, “NMS-P937, an orally available, specific small-molecule polo-like kinase 1 inhibitor with antitumor activity in solid and hematologic malignancies” (Mol Cancer Ther, 2012)
Active and inactive are the calls of the source. No cut-off for these calls is given here.

Key:
[1] = target: Mitotic checkpoint serine/threonine-protein kinase BUB1 (Homo sapiens, UniProt O43683); test: Inhibition of BUB1 (unknown origin) in presence of [gamma-33P]ATP
[2] = target: Serine/threonine-protein kinase Chk1 (Homo sapiens, UniProt O14757); test: Inhibition of CHK1 (unknown origin) in presence of [gamma-33P]ATP
Serine/threonine-protein kinase Chk1, sequence (O14757 whole entry): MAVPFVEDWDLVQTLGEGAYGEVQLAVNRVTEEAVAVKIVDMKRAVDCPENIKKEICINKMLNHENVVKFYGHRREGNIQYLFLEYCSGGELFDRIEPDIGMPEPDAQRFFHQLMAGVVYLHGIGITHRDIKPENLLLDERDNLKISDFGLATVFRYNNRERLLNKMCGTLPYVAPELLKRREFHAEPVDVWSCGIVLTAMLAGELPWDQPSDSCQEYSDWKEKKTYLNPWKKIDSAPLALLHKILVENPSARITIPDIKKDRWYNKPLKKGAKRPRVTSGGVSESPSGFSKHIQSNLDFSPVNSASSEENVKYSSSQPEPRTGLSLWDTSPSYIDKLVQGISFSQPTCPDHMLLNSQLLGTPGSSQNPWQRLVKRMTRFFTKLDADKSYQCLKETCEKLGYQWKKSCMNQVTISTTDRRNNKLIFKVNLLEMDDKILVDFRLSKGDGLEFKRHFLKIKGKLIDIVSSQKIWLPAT

[3] = target: CDK9/cyclin T1 (Homo sapiens) (UniProt O60563+P50750); test: Inhibition of C-terminal 6His-tagged full-length recombinant human CDK9/ full-length human cyclin T1 expressed in baculovirus infected Sf21 cells assessed as residual activity at 0.1 uM relative to control
[4] = target: cGMP-dependent protein kinase 1 (Homo sapiens) (UniProt Q13976); test: Inhibition of N-terminal 6His-tagged recombinant, full-length human PKG1alpha expressed in baculovirus infected Sf21 cells assessed as residual activity at 0.1 uM relative to control
cGMP-dependent protein kinase 1 (Homo sapiens), sequence (Q13976 whole entry): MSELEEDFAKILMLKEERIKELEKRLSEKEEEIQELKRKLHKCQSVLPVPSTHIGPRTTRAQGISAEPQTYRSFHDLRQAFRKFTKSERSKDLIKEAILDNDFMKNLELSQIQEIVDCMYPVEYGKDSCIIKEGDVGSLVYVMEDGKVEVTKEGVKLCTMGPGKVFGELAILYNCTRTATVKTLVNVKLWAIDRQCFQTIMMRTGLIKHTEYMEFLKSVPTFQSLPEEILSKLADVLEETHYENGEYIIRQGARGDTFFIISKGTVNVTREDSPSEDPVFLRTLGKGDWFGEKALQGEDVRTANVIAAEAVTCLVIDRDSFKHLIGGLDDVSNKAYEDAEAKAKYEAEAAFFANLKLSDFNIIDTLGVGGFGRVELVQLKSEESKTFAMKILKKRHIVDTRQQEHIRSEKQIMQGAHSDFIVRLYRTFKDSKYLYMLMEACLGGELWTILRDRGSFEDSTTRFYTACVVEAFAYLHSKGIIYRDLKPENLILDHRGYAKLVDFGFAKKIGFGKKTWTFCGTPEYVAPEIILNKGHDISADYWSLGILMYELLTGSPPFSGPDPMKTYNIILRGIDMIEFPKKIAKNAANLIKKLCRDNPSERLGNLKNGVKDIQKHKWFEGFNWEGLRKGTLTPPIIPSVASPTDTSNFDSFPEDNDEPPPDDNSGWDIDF

[5] = target: Tyrosine-protein kinase ZAP-70 (Homo sapiens) (UniProt P43403); test: Inhibition of C-terminal His6 tagged recombinant human full length ZAP-70 expressed in Sf21 cells assessed as residual activity at 0.1 uM relative to control
Tyrosine-protein kinase ZAP-70 (Homo sapiens), sequence (P43403 whole entry): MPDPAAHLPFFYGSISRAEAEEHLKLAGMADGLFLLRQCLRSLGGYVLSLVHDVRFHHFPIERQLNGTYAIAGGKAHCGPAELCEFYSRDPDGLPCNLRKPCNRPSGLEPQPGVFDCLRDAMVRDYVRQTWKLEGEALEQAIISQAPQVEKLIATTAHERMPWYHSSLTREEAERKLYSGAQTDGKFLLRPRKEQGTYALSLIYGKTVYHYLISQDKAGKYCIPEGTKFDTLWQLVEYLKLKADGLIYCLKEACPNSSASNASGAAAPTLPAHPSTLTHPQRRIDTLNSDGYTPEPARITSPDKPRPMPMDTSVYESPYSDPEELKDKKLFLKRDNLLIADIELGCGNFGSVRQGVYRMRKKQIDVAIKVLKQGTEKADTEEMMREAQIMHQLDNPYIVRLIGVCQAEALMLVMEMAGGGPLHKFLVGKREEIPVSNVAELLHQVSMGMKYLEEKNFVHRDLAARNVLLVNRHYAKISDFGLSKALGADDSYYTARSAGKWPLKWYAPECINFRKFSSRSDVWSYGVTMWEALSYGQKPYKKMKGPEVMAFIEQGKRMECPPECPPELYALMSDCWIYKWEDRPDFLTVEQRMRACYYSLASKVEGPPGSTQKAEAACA

[6] = target: Serine/threonine-protein kinase Nek3 (Homo sapiens) (UniProt P51956); test: Inhibition of N-terminal 6His-tagged recombinant full length human NEK3 expressed in baculovirus infected Sf21 cells assessed as residual activity at 1 uM relative to control
Serine/threonine-protein kinase Nek3 (Homo sapiens), sequence (P51956 whole entry): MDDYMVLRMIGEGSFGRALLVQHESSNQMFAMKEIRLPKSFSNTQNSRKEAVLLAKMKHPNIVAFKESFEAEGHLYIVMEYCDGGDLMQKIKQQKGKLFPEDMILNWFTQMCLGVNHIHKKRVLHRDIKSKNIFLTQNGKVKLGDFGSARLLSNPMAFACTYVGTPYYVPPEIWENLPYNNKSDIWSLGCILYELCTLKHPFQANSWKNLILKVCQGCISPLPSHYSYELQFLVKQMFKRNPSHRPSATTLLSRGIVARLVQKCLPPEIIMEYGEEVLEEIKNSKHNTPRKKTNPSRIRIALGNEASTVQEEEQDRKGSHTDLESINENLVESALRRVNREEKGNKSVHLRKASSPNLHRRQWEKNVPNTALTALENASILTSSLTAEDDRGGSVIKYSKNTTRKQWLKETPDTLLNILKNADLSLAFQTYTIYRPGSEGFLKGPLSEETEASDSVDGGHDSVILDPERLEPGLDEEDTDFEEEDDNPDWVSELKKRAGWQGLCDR

[7] = target: cAMP-dependent protein kinase (PKA) (Homo sapiens) (UniProt P22694+P17612+P22612); test: Inhibition of recombinant human full-length PKA expressed in E.coli BL21 (DE3) pLysS cells assessed as residual activity at 1 uM relative to control
[8] = target: Serine/threonine-protein kinase TBK1 (Homo sapiens) (UniProt Q9UHD2); test: Inhibition of N-terminal His6-tagged recombinant full-length human TBK1 expressed in baculovirus infected Sf21 cells assessed as residual activity at 1 uM relative to control
Serine/threonine-protein kinase TBK1 (Homo sapiens), sequence (Q9UHD2 whole entry, the tested form may be a part): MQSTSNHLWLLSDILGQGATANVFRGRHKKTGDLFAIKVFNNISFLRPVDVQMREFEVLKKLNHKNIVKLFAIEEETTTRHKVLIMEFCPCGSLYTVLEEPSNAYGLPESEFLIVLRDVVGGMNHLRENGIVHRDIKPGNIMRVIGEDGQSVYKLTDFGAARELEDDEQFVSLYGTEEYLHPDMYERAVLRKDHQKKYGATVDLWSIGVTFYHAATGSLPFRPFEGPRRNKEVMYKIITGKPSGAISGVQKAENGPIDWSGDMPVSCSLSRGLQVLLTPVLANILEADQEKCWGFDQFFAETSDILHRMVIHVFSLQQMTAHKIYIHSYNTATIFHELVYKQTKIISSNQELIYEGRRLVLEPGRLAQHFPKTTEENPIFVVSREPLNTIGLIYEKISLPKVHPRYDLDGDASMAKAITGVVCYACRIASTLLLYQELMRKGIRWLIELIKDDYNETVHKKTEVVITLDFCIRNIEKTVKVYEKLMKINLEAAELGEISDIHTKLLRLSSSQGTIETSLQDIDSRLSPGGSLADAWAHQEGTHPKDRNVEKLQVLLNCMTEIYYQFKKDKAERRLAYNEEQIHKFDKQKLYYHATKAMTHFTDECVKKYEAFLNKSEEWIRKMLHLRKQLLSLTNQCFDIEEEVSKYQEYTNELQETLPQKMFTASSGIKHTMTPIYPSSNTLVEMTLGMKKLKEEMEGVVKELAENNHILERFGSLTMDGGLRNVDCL

[9] = target: Death-associated protein kinase 3 (Homo sapiens) (UniProt O43293); test: Inhibition of N-terminal GST tagged recombinant human ZIPK (1 to 290 residues) expressed in E. coli assessed as residual activity at 1 uM relative to control
Death-associated protein kinase 3 (Homo sapiens), sequence (O43293 whole entry, looked up, the tested form may be a part): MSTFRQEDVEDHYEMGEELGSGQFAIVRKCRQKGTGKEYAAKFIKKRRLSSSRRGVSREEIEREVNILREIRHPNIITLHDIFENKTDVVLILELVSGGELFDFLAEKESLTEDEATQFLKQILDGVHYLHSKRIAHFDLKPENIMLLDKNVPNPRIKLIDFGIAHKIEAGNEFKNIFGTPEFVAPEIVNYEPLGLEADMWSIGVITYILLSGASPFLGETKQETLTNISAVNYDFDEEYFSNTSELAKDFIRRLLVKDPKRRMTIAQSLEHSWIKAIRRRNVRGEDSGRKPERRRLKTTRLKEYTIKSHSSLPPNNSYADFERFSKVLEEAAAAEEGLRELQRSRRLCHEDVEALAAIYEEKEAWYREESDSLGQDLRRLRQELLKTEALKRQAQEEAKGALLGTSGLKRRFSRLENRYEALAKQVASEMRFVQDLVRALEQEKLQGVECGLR

[10] = Antiproliferative activity against human GBM-0627-GFD cells assessed as inhibition of cell growth incubated for 72 hrs by cell-titer glo assay; assay type: functional, cell-based
Outline: (§1)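 Cells seeded 10,000–30,000/cm² (adherent) or 100,000/mL (suspension) in medium with 10% fetal calf serum; after 24 h treated in duplicate with serial dilutions for 72 h. Viable cells read by CellTiter-Glo luminescence; IC50 from sigmoidal fit; at least two independent experiments.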

[11] = test system: BT-474; test: Antiproliferative activity against human BT-474 cells assessed as inhibition of cell growth incubated for 72 hrs by cell-titer glo assay; assay type: functional, cell-based; settings: BT-474, 72 h; outline: as §1
[12] = test system: DLD-1; test: Antiproliferative activity against human DLD-1 cells assessed as inhibition of cell growth incubated for 72 hrs by cell-titer glo assay; assay type: functional, cell-based; settings: DLD-1, 72 h; outline: as §1
[13] = test system: COLO-678; test: Antiproliferative activity against human COLO-678 cells assessed as inhibition of cell growth incubated for 72 hrs by cell-titer glo assay; assay type: functional, cell-based; settings: COLO-678, 72 h; outline: as §1
[14] = test system: HOP-62; test: Antiproliferative activity against human HOP-62 cells assessed as inhibition of cell growth incubated for 72 hrs by cell-titer glo assay; assay type: functional, cell-based; settings: HOP-62, 72 h
Outline: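 Cells seeded at 10,000–30,000/cm² (adherent) or 100,000/mL (nonadherent) in medium with 10% fetal calf serum; after 24 h, treated in duplicate with serial dilutions for 72 h. Viable cell number read by CellTiter-Glo luminescence; IC50 from sigmoidal fit; at least two independent experiments.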

[15] = test system: CAPAN-1; test: Antiproliferative activity against human CAPAN-1 cells assessed as inhibition of cell growth incubated for 72 hrs by cell-titer glo assay; assay type: functional, cell-based; settings: CAPAN-1, 72 h; outline: as §1
[16] = test system: A-431; test: Antiproliferative activity against human A-431 cells assessed as inhibition of cell growth incubated for 72 hrs by cell-titer glo assay; assay type: functional, cell-based; settings: A-431, 72 h; outline: as §1
[17] = test system: SK-MEL-2; test: Antiproliferative activity against human SK-MEL-2 cells assessed as inhibition of cell growth incubated for 72 hrs by cell-titer glo assay; assay type: functional, cell-based; settings: SK-MEL-2, 72 h
[18] = test system: SK-MEL-5; test: Antiproliferative activity against human SK-MEL-5 cells assessed as inhibition of cell growth incubated for 72 hrs by cell-titer glo assay; assay type: functional, cell-based; settings: SK-MEL-5, 72 h
[19] = test system: THP-1; test: Antiproliferative activity against human THP-1 cells assessed as inhibition of cell growth incubated for 72 hrs by cell-titer glo assay; assay type: functional, cell-based; settings: THP-1, 72 h
[20] = test system: NCI-H929; test: Antiproliferative activity against human NCI-H929 cells assessed as inhibition of cell growth incubated for 72 hrs by cell-titer glo assay; assay type: functional, cell-based; settings: NCI-H929, 72 h
Outline: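 Cells from ATCC or ECACC, kept in supplier-recommended medium with 1% penicillin-streptomycin at 37°C, 5% CO₂. Seeded at 10,000–30,000/cm² (adherent) or 100,000/mL (nonadherent) in medium with 10% fetal calf serum. Dosed after 24 h in duplicate with serial dilutions. Viable cells read by CellTiter-Glo 72 h later. IC50 from sigmoidal fit. At least two independent experiments.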

[21] = Antiproliferative activity against human adriamycin-resistant RPMI-8226-ADR cells assessed as inhibition of cell growth incubated for 72 hrs by cell-titer glo assay; assay type: functional, cell-based
[22] = Clearance in nu/nu mouse at 10 mg/kg, iv by LC-MS analysis; assay type: ADME, organism-based; settings: in vivo
[23] = AUC in Beagle dog at 5 mg/kg, iv by LC-MS analysis; assay type: ADME, organism-based, Canis lupus familiaris; settings: in vivo
[24] = Cmax in Sprague-Dawley rat at 10 mg/kg, po by LC-MS analysis; assay type: ADME, organism-based; settings: in vivo
[25] = Tmax in male cynomolgus monkey at 5 mg/kg, po by LC-MS analysis; assay type: ADME, organism-based, Macaca fascicularis; settings: in vivo
[26] = test system: A2780; test: Antiproliferative activity against human A2780 cells assessed as reduction in cell number at 0.5 to 1 uM incubated for 8 hrs followed by compound washout and measured after 24 to 48 hrs by cell titer glow assay; assay type: functional, cell-based; settings: dose 0.5-1 µM
Outline: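 A2780 cells exposed to 0.5 or 1 μmol/L for 8 hours, then compound withdrawn; cells replated and grown 24 and 48 hours in drug-free medium before assessing cell growth.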

[27] = test system: HCT-116; test: Antitumor activity against human HCT-116 cells xenografted in nu/nu mouse assessed as tumor growth inhibition at 60 mg/kg, po administered for 8 days relative to control; assay type: functional; settings: HCT-116, 192 h, time 8 day, read-out: TGI
[28] = test system: HT-29; test: Antitumor activity against human HT-29 cells xenografted in nu/nu mouse assessed as tumor growth inhibition at 60 mg/kg, po administered for 10 days; assay type: functional, organism-based; settings: time 10.0 day
[29] = test system: A2780; test: In vivo inhibition of PLK1 in human A2780 cells xenografted in nu/nu mouse assessed as decreased TCTP phosphorylation on Ser46 at 60 mg/kg, po administered for 2 hrs by Western blotting analysis; assay type: functional, organism-based

Mitotic checkpoint serine/threonine-protein kinase BUB1, sequence (O43683 whole entry): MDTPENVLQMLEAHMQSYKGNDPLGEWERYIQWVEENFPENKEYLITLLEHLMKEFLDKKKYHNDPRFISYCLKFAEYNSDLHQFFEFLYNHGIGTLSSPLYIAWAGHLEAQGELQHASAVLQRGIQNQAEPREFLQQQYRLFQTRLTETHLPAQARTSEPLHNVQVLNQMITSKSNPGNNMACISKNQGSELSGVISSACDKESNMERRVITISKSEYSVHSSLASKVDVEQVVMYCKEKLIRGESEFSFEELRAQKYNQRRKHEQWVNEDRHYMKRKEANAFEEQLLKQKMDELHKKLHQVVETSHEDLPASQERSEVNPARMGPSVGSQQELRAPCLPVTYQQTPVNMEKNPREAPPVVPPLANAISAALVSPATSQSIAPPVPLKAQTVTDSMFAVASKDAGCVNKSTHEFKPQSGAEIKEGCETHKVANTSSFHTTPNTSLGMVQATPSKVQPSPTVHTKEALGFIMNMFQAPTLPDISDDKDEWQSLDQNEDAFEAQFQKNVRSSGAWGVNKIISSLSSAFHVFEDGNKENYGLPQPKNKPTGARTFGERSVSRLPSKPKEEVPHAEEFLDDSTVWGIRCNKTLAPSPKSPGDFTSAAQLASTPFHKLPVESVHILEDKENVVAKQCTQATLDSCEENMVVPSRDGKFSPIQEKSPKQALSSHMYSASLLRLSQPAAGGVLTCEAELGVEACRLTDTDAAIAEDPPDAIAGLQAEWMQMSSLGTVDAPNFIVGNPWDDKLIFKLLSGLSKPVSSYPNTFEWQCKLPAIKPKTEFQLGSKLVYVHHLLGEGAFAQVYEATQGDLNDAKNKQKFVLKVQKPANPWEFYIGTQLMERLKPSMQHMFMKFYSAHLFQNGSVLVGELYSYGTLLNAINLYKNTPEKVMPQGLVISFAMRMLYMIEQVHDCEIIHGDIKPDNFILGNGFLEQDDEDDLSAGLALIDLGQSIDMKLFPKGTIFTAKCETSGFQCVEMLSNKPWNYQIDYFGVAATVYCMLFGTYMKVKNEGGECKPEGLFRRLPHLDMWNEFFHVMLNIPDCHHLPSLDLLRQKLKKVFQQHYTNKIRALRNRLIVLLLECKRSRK

CN1CCN(c2ccc(OC(F)(F)F)c(Nc3ncc4c(n3)-c3c(c(C(N)=O)nn3CCO)CC4)c2)CC1 [ONVANSERTIB]
IC50 [1]: > 10000 nM
IC50 [2]: > 10000 nM
Activity [3]: 64%
Activity [4]: 113%
Activity [5]: 88%
Activity [6]: 118%
Activity [7]: 85%
Activity [8]: 96%
Activity [9]: 87%
IC50 [10]: 56 nM
IC50 [11]: 156 nM
IC50 [12]: 329 nM
IC50 [13]: 354 nM
IC50 [14]: 209 nM
IC50 [15]: 237 nM
IC50 [16]: 59 nM
IC50 [17]: 256 nM
IC50 [18]: 513 nM
IC50 [19]: 32 nM
IC50 [20]: 63 nM
IC50 [21]: 1310 nM
clearance [22]: 39.4 mL/min/kg
AUC [23]: 4.2 µM·h
Cmax [24]: 4.2 µM
Tmax [25]: 2.7 h
Activity [26]: Active
inhibition in vivo at 60 mg/kg [27]: 79%
TGI [28]: Active
inhibition [29]: Active
